Data published in ChEMBL document CHEMBL1147739, “Identification of the key residue of calcitonin gene related peptide (CGRP) 27-37 to obtain antagonists with picomolar affinity at the CGRP receptor” (J Med Chem, 2006).
*1 amine or outer side, *2 acyl side, *3 side chain or, on linkers, in order; H or OH if unused. Where a SMILES comes first, the peptide text is derived from it. [ ]: non-standard residue; d: D form. X2 = COC(=O)[C@@H]1[C@@H](N[*:1])[C@H]1C(=O)[*:2]; X1 = COC(=O)[C@H]1[C@H](N[*:1])[C@@H]1C(=O)[*:2]

What was measured:
[1] = target: T1, Calcitonin-gene-related peptide receptor, CALCRL/RAMP1 (Homo sapiens, UniProt O60894+Q16602); experiment: Displacement of [3H-propionyl-K24] from halphaCGRP expressed in human neuroblastoma SK-N-MC cells; format: cell-based
T1 sequence (O60894 whole entry): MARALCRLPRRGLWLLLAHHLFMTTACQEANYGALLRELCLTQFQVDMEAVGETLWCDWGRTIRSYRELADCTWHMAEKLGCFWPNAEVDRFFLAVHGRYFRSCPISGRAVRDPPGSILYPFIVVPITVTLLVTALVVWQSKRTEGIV
T1 sequence (Q16602 whole entry): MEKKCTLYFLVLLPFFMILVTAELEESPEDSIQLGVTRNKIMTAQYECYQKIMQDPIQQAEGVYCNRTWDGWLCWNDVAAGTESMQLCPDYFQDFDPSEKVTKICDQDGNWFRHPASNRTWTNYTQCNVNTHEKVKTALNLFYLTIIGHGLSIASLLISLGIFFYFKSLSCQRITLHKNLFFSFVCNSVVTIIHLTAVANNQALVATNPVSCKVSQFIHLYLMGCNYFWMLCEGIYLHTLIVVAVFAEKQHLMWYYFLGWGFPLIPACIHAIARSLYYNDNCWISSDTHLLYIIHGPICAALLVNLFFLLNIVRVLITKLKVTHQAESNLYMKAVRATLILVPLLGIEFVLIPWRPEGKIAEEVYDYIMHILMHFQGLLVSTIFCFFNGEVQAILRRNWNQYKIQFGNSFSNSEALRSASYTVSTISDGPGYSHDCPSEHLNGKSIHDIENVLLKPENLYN
Outline: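 Whole SK-N-MC cells, 3 million/mL in Tris pH 7.4 buffer with NaCl, MgCl2, Pefabloc and 1% BSA. Incubated 90 min at room temperature with 1 nM [3H-propionyl-K24]-hRCGRP 8-37 and competitor (10-5-10-14 M). Separated by centrifugation with a cold wash, then β-counted. IC50 by nonlinear regression, converted to Ki by Cheng-Prusoff with tracer KD. Three experiments in triplicate.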

[2] = target: T1, Calcitonin-gene-related peptide receptor, CALCRL/RAMP1; experiment: Antagonist activity on halphaCGRP-induced cAMP accumulation at human neuroblastoma SK-N-MC cells; format: functional, cell-based; conditions: read-out: pA2 (converted)
Outline: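 SK-N-MC cells detached with PBS-EDTA, washed in HEPES/glucose Hank's, ~2 million cells/mL in buffer with 1 mM IBMX and 1% BSA. Preincubated 15 min at 37 °C, then 15 min with hRCGRP (10-5-10-12 M) alone or with fixed antagonist (10 or 100 nM). cAMP extracted with HCl, AlphaScreen read-out. Agonist EC50 shifts gave concentration ratios, and apparent pA2 = log((CR-1)/[B]). Three experiments in triplicate.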

[3] = target: T1, Calcitonin-gene-related peptide receptor, CALCRL/RAMP1; experiment: Displacement of [125I-Tyr10] from halphaCGRP expressed in human neuroblastoma SK-N-MC cells; format: cell-based

Compound	Ki [1]	Kb [2]	Ki [3]
CC(C)[C@H](NC(=O)[C@H](CC(=O)O)NC(=O)[C@@H](NC(=O)[C@@H]1CCCCN1C(=O)[C@@H](NC(=O)[C@@H](N)Cc1ccccc1)C(C)C)[C@@H](C)O)C(=O)NCC(=O)N1CCC[C@H]1C(=O)N[C@@H](Cc1ccccc1)C(=O)N[C@@H](C)C(=O)N[C@@H](Cc1ccccc1)C(=O)O	> 10000 nM	–	–
COC(=O)[C@@H]1[C@@H](NC(=O)[C@@H](NC(=O)[C@@H](N)Cc2ccccc2)C(C)C)[C@H]1C(=O)N[C@H](C(=O)N[C@@H](CC(=O)O)C(=O)N[C@H](C(=O)NCC(=O)N1CCC[C@H]1C(=O)N[C@@H](Cc1ccccc1)C(=O)N[C@@H](C)C(=O)N[C@@H](Cc1ccccc1)C(=O)O)C(C)C)[C@@H](C)O	> 10000 nM	–	–
COC(=O)[C@H]1[C@H](NC(=O)CNC(=O)[C@@H](NC(=O)[C@H](CC(=O)O)NC(=O)[C@@H](NC(=O)[C@@H]2CCCN2C(=O)[C@@H](NC(=O)[C@@H](N)Cc2ccccc2)C(C)C)[C@@H](C)O)C(C)C)[C@@H]1C(=O)N[C@@H](Cc1ccccc1)C(=O)N[C@@H](C)C(=O)N[C@@H](Cc1ccccc1)C(=O)O (H-FVPTDVG[X1]FAF-OH)	> 10000 nM	–	–
COC(=O)[C@@H]1[C@@H](NC(=O)CNC(=O)[C@@H](NC(=O)[C@H](CC(=O)O)NC(=O)[C@@H](NC(=O)[C@@H]2CCCN2C(=O)[C@@H](NC(=O)[C@@H](N)Cc2ccccc2)C(C)C)[C@@H](C)O)C(C)C)[C@H]1C(=O)N[C@@H](Cc1ccccc1)C(=O)N[C@@H](C)C(=O)N[C@@H](Cc1ccccc1)C(=O)O (H-FVPTDVG[X2]FAF-OH)	> 10000 nM	–	–
COC(=O)[C@H]1[C@H](NC(=O)CNC(=O)[C@@H](NC(=O)[C@H](CC(N)=O)NC(=O)[C@@H](NC(=O)[C@@H]2CCCN2C(=O)[C@@H](NC(=O)[C@@H](N)Cc2ccccc2)C(C)C)[C@@H](C)O)C(C)C)[C@@H]1C(=O)N[C@@H](Cc1ccccc1)C(=O)N[C@@H](C)C(=O)N[C@@H](Cc1ccccc1)C(=O)O (H-FVPTNVG[X1]FAF-OH)	> 10000 nM	–	–
COC(=O)[C@@H]1[C@@H](NC(=O)CNC(=O)[C@@H](NC(=O)[C@H](CC(N)=O)NC(=O)[C@@H](NC(=O)[C@@H]2CCCN2C(=O)[C@@H](NC(=O)[C@@H](N)Cc2ccccc2)C(C)C)[C@@H](C)O)C(C)C)[C@H]1C(=O)N[C@@H](Cc1ccccc1)C(=O)N[C@@H](C)C(=O)N[C@@H](Cc1ccccc1)C(=O)O (H-FVPTNVG[X2]FAF-OH)	> 10000 nM	–	–
H-FVPTDVGAFAF-OH	13.6 nM	–	76.8 nM

These reach a lower Ki [1]. Values come first.

Ki [1]	Kb [2]	Ki [3]	Compound
8.4 nM	25.1 nM	–	H-FVATDVGPFAF-OH
0.7 nM	–	–	COC(=O)[C@H]1[C@H](NC(=O)[C@@H](NC(=O)[C@@H](N)Cc2ccccc2)C(C)C)[C@@H]1C(=O)N[C@H](C(=O)N[C@@H](CC(=O)O)C(=O)N[C@H](C(=O)NCC(=O)N1CCC[C@H]1C(=O)N[C@@H](Cc1ccccc1)C(=O)N[C@@H](C)C(=O)N[C@@H](Cc1ccccc1)C(=O)O)C(C)C)[C@@H](C)O
0.02 nM	6.31 nM	–	CC(C)[C@H](NC(=O)[C@H](CC(=O)O)NC(=O)[C@@H](NC(=O)[C@@H]1Cc2ccccc2CN1C(=O)[C@@H](NC(=O)[C@@H](N)Cc1ccccc1)C(C)C)[C@@H](C)O)C(=O)NCC(=O)N1CCC[C@H]1C(=O)N[C@@H](Cc1ccccc1)C(=O)N[C@@H](C)C(=O)N[C@@H](Cc1ccccc1)C(=O)O
0.02 nM	–	14 nM	CC(C)[C@H](NC(=O)[C@H](CC(=O)O)NC(=O)[C@@H](NC(=O)[C@@H]1CCCN1C(=O)[C@@H](NC(=O)[C@@H](N)Cc1ccccc1)C(C)C)[C@@H](C)O)C(=O)NCC(=O)N1CCC[C@H]1C(=O)N[C@@H](Cc1ccccc1)C(=O)N[C@@H](C)C(=O)N[C@@H](Cc1ccccc1)C(=O)O
0.006 nM	31.6 nM	–	CC(C)[C@H](NC(=O)[C@H](CC(=O)O)NC(=O)[C@@H](NC(=O)[C@@H]1C[C@@H](O)CN1C(=O)[C@@H](NC(=O)[C@@H](N)Cc1ccccc1)C(C)C)[C@@H](C)O)C(=O)NCC(=O)N1CCC[C@H]1C(=O)N[C@@H](Cc1ccccc1)C(=O)N[C@@H](C)C(=O)N[C@@H](Cc1ccccc1)C(=O)O
0.002 nM	10 nM	–	CC(C)[C@H](NC(=O)[C@H](CC(=O)O)NC(=O)[C@@H](NC(=O)C(C)(C)NC(=O)[C@@H](NC(=O)[C@@H](N)Cc1ccccc1)C(C)C)[C@@H](C)O)C(=O)NCC(=O)N1CCC[C@H]1C(=O)N[C@@H](Cc1ccccc1)C(=O)N[C@@H](C)C(=O)N[C@@H](Cc1ccccc1)C(=O)O
